ChEMBL document CHEMBL1148104, “New sugar-mimic alkaloids from the pods of Angylocalyx pynaertii” (J Nat Prod, 2002)

Assays:
Rattus norvegicus = species on record: Rattus norvegicus; assay: Inhibition of rat epididymis alpha-mannosidase assessed as p-nitrophenol release at 1000 uM by spectrophotometrically
[1] = molecular target: T1, Tissue alpha-L-fucosidase (Bos taurus, UniProt Q2KIM0); assay: Inhibition of bovine epididymis alpha-L-fucosidase assessed as p-nitrophenol release by spectrophotometrically
T1 sequence (Q2KIM0 whole entry): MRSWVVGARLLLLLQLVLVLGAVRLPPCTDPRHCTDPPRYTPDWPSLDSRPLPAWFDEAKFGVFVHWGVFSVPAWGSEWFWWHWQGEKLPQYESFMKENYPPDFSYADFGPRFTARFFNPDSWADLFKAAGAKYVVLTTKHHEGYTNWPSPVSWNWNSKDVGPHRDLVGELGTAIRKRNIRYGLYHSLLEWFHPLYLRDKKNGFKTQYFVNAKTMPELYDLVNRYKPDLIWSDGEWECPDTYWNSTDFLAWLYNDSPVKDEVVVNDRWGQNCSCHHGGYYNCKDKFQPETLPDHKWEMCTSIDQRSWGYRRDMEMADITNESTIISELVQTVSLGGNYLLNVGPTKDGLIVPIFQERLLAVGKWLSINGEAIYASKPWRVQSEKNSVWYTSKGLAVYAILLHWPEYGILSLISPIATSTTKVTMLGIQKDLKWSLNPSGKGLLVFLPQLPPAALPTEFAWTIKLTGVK
How it was run: (§1)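 Assayed with the appropriate p-nitrophenyl glycoside substrate at each enzyme's optimum pH.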

Oryza sativa = assay: Inhibition of rice alpha-glucosidase assessed as glucose release at 1000 uM by Glucose B-test
How it was run: (§2)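 Disaccharide substrate suited to each enzyme, at that enzyme's optimum pH. Released D-glucose was measured colorimetrically with the Glucose B-test.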

[2] = molecular target: Lysosomal alpha-glucosidase (Rattus norvegicus) (UniProt Q6P7A9); assay: Inhibition of rat intestinal maltase assessed as glucose release at 1000 uM by Glucose B-test
How it was run: (§3)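 Enzyme source was brush border membranes prepared from rat small intestine. Maltase, sucrase and isomaltase activities were read with the matching disaccharide substrate at each enzyme's optimum pH, and liberated D-glucose was quantified colorimetrically by Glucose B-test.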

Aspergillus niger = assay: Inhibition of Aspergillus niger amyloglucosidase assessed as glucose release at 1000 uM by Glucose B-test; how it was run: as §2
[3] = molecular target: T2, Beta-mannosidase (Rattus norvegicus) (UniProt Q4FZV0); assay: Inhibition of rat epididymis beta-mannosidase assessed as p-nitrophenol release at 1000 uM by spectrophotometrically
T2 sequence (whole entry): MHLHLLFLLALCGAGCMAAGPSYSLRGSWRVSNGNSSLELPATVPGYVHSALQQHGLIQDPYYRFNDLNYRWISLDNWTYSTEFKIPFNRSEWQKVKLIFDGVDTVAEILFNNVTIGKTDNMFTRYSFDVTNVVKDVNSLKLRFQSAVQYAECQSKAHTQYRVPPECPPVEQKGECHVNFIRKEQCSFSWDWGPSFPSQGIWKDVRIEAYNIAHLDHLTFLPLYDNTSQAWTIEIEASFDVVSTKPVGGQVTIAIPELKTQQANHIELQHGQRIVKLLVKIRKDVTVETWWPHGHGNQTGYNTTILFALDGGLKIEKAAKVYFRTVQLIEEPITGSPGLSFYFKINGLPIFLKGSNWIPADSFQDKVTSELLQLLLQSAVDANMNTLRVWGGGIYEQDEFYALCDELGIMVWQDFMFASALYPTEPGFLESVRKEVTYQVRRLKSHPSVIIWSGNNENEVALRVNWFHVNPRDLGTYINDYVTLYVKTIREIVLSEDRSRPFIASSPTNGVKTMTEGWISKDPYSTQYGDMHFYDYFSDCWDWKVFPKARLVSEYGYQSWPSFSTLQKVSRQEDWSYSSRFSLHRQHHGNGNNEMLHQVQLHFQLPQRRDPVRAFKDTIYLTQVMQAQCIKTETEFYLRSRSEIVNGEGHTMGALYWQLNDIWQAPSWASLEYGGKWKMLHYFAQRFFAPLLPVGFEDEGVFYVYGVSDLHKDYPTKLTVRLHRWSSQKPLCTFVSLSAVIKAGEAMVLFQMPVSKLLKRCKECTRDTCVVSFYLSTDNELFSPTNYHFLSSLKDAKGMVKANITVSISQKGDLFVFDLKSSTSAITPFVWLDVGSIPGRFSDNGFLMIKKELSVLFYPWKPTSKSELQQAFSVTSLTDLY

[4] = molecular target: Sucrase-isomaltase, intestinal (Rattus norvegicus) (UniProt P23739); assay: Inhibition of rat intestinal sucrase assessed as glucose release at 1000 uM by Glucose B-test; how it was run: as §3
[5] = molecular target: Alpha-galactosidase (Coffea arabica) (UniProt Q42656); assay: Inhibition of coffee bean alpha-galactosidase assessed as p-nitrophenol release at 1000 uM by spectrophotometrically; how it was run: as §1
[6] = molecular target: T3, Beta-galactosidase (Bos taurus) (UniProt Q58D55); assay: Inhibition of bovine liver beta-galactosidase assessed as p-nitrophenol release at 1000 uM by spectrophotometrically; how it was run: as §1
T3 sequence (whole entry): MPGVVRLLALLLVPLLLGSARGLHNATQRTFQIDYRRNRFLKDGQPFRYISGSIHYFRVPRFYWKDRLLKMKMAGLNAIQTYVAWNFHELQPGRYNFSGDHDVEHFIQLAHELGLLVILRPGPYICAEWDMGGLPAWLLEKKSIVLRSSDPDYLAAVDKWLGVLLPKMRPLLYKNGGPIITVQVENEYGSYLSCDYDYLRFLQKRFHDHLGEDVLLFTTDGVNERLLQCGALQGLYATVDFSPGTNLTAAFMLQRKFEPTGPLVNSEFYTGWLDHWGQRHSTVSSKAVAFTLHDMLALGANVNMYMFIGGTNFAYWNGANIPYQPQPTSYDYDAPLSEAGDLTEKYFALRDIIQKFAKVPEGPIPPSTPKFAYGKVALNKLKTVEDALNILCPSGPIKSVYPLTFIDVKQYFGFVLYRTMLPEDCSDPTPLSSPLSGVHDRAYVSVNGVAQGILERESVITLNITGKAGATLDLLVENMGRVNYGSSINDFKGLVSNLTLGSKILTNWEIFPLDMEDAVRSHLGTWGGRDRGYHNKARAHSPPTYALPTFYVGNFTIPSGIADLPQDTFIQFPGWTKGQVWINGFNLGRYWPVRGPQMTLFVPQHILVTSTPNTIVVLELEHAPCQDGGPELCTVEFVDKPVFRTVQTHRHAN

[7] = molecular target: Sucrase-isomaltase, intestinal (Rattus norvegicus) (UniProt P23739); assay: Inhibition of rat intestinal isomaltase assessed as glucose release at 1000 uM by Glucose B-test; how it was run: as §3
Saccharomyces cerevisiae [8] = assay: Inhibition of yeast alpha-glucosidase assessed as p-nitrophenol release at 1000 uM by spectrophotometrically; how it was run: as §1
Uncharacterized protein = molecular target: T4, Uncharacterized protein (Sus scrofa, UniProt I3LIR5); assay: Inhibition of pig kidney trehalase assessed as p-nitrophenol release by spectrophotometrically
T4 sequence (I3LIR5 whole entry): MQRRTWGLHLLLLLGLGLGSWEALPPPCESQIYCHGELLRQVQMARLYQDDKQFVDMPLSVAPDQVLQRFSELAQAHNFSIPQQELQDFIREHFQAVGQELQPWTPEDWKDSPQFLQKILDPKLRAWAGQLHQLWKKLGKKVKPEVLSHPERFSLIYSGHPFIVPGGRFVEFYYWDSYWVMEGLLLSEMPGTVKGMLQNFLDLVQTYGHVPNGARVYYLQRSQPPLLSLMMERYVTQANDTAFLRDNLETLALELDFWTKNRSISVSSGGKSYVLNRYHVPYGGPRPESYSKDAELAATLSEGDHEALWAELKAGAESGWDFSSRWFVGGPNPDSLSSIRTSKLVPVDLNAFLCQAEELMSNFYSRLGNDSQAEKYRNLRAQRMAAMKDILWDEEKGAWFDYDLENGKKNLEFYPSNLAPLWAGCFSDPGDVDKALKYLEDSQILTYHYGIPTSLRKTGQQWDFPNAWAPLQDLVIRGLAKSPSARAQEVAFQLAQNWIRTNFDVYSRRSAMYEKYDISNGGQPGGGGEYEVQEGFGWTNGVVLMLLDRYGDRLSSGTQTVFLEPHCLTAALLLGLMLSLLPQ

[9] = molecular target: Alpha-glucosidase MAL62 (Saccharomyces cerevisiae) (UniProt P07265); assay: Inhibition of yeast maltase alpha-glucosidase assessed as glucose release at 1000 uM by Glucose B-test
Saccharomyces cerevisiae [10] = assay: Inhibition of yeast isomaltase alpha-glucosidase assessed as glucose release at 1000 uM by Glucose B-test
Alpha-glucosidase MAL62 = Alpha-glucosidase MAL62 (Saccharomyces cerevisiae, UniProt P07265); assay: Inhibition of yeast maltase alpha-glucosidase assessed as glucose release by Glucose B-test
[11] = Inhibition of Aspergillus niger amyloglucosidase assessed as glucose release by Glucose B-test; how it was run: as §2
Beta-galactosidase = molecular target: T5, Beta-galactosidase (Bos taurus, UniProt Q58D55); assay: Inhibition of bovine liver beta-galactosidase assessed as p-nitrophenol release by spectrophotometrically; how it was run: as §1
T5 sequence (Q58D55 whole entry): T3 sequence (whole entry)

[12] = Inhibition of yeast alpha-glucosidase assessed as p-nitrophenol release by spectrophotometrically; design: species or system Saccharomyces cerevisiae; how it was run: as §1
Beta-mannosidase = molecular target: T6, Beta-mannosidase (Rattus norvegicus, UniProt Q4FZV0); assay: Inhibition of rat epididymis beta-mannosidase assessed as p-nitrophenol release by spectrophotometrically
T6 sequence (Q4FZV0 whole entry): T2 sequence (whole entry)

[13] = Inhibition of yeast isomaltase alpha-glucosidase assessed as glucose release by Glucose B-test

Sucrase-isomaltase, intestinal (Rattus norvegicus), sequence (P23739 1-1013 limits assumed): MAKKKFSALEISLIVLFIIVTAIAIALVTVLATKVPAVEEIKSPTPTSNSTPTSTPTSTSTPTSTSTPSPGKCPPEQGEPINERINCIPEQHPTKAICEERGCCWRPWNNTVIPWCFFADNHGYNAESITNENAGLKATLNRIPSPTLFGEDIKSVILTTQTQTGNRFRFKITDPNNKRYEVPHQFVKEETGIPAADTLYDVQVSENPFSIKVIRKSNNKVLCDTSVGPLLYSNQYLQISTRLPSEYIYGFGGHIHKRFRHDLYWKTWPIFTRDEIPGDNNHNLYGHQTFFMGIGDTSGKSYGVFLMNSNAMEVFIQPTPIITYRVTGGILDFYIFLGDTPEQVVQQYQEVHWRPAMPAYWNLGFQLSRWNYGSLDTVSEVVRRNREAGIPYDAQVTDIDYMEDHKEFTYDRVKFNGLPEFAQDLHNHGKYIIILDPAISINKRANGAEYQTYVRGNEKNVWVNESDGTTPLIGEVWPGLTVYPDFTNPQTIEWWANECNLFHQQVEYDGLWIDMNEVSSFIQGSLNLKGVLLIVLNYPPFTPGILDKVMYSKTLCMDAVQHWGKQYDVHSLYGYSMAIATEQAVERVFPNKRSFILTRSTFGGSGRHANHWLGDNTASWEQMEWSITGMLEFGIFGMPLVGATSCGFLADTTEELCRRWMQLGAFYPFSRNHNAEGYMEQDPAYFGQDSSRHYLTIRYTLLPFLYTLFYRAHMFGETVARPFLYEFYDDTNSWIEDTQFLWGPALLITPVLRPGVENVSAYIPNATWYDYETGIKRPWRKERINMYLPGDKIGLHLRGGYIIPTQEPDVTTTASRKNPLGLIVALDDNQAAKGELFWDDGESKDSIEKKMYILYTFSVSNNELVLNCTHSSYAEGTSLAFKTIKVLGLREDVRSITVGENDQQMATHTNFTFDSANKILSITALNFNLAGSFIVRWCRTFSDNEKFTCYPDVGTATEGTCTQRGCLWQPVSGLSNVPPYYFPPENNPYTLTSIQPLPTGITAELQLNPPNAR
Sucrase-isomaltase, intestinal (Rattus norvegicus), sequence (P23739 1014-1841 limits assumed): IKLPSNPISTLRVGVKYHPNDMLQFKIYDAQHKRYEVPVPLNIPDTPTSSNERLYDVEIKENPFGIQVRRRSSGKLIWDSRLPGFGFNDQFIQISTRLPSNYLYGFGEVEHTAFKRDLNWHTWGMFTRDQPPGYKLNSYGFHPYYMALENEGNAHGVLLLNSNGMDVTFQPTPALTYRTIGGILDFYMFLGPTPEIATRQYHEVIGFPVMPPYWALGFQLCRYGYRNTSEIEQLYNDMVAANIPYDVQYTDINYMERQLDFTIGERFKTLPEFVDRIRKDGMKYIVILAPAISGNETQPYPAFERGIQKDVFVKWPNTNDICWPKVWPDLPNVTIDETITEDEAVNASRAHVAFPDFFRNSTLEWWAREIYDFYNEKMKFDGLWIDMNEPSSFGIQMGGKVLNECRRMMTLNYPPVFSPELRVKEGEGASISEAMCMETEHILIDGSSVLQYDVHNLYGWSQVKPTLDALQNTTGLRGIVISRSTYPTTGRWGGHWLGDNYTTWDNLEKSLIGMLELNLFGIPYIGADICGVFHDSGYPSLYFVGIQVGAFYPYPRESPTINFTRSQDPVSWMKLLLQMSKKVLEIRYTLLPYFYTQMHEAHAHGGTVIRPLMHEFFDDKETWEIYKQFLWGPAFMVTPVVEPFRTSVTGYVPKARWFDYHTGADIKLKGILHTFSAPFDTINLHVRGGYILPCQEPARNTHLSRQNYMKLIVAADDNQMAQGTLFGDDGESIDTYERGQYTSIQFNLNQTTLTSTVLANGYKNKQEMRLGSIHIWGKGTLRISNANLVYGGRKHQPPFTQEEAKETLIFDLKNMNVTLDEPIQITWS
Alpha-galactosidase (Coffea arabica), sequence (Q42656 16-378 limits assumed): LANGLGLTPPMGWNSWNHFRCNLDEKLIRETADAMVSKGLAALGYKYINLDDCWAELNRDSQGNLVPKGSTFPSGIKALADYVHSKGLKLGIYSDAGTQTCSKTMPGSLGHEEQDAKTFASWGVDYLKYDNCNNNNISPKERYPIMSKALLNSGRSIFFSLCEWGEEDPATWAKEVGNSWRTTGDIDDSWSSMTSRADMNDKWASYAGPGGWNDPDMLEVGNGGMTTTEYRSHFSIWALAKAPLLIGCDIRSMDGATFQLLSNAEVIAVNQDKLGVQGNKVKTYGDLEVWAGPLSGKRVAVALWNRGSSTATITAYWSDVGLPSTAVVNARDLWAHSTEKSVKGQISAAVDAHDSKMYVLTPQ
Lysosomal alpha-glucosidase (Rattus norvegicus), sequence (Q6P7A9 whole entry): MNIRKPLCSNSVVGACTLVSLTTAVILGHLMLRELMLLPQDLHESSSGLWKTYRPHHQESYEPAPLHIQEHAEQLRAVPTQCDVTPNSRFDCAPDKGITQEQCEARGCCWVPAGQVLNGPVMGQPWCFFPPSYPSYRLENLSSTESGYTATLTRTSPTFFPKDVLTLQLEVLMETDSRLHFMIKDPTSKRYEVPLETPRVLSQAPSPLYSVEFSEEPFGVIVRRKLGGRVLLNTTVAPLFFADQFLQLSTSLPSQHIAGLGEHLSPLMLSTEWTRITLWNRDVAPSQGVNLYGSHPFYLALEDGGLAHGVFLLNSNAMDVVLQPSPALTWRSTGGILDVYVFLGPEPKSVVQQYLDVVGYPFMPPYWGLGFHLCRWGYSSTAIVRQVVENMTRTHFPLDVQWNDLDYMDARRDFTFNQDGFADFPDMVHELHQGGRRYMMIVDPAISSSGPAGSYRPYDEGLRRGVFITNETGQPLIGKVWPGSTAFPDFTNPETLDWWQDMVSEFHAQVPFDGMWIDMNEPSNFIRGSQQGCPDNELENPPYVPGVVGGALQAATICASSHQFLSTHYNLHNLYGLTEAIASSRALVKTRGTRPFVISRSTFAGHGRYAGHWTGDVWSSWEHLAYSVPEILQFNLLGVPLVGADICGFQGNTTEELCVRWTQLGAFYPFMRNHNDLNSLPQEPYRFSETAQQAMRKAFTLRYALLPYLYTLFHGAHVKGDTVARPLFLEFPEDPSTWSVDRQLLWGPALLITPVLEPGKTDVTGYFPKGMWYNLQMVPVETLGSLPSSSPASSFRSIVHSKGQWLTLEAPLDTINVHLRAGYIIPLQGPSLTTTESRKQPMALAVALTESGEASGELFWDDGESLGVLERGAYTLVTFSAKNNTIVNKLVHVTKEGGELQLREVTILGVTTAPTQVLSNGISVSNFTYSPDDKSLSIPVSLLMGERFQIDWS
Alpha-glucosidase MAL62, sequence (P07265 whole entry): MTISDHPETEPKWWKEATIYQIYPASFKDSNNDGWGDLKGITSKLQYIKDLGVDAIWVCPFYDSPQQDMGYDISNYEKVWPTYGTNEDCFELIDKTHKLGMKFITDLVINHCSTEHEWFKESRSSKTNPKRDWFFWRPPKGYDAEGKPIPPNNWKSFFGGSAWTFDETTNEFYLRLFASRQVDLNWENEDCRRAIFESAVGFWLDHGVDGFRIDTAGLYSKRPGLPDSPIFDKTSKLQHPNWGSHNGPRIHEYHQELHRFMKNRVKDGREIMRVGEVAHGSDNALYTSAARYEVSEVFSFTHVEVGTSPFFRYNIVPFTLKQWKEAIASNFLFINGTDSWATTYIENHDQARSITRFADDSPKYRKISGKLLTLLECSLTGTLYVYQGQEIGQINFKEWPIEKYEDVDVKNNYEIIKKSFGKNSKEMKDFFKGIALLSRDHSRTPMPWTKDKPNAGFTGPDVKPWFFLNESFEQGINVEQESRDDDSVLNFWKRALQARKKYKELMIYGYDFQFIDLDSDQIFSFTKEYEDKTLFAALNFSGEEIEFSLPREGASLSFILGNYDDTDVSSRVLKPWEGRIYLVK
Alpha-glucosidase MAL62 (Saccharomyces cerevisiae), sequence (P07265 whole entry): as above

Row | inhibition (Rattus norvegicus) | IC50 [1] | inhibition (Oryza sativa) | inhibition [2] | inhibition [4] | inhibition [5] | inhibition [7] | SMILES | other results
1 | < 50% | 35 µM | < 50% | < 50% | < 50% | < 50% | < 50% | C[C@H]1N[C@@H](CO)[C@@H](O)[C@H]1O | inhibition (Aspergillus niger): < 50%; inhibition [3]: < 50%; inhibition [6]: < 50%; inhibition (Saccharomyces cerevisiae [8]): < 50%
2 |  |  |  |  |  |  |  | OCCN1C[C@H](O)[C@@H](O)[C@H](O)[C@H]1CO [MIGLITOL] | IC50 (Uncharacterized protein): 700 µM; inhibition [9]: < 50%; inhibition (Saccharomyces cerevisiae [10]): < 50%
3 |  |  |  |  |  |  |  | OC[C@H]1N[C@H](CO)[C@@H](O)[C@@H]1O | IC50 (Alpha-glucosidase MAL62): 2 µM
4 |  |  |  |  |  |  |  | C[C@H]1O[C@H](OC[C@H]2NC[C@@H](O)[C@@H](O)[C@@H]2O)[C@@H](O)[C@@H](O)[C@@H]1O | Ki [1]: 0.06 µM
5 | < 50% | 1 µM | < 50% | < 50% | < 50% | < 50% | < 50% | C[C@H]1N[C@@H](CO)[C@H](O)[C@H]1O | IC50 [11]: 510 µM; Ki [1]: 0.49 µM; IC50 (Beta-galactosidase): 420 µM; inhibition [3]: < 50%; IC50 [12]: 570 µM
6 | < 50% | 150 µM | < 50% | < 50% | < 50% | < 50% | < 50% | C[C@H]1N[C@H](CO)[C@@H](O)[C@@H]1O | IC50 [11]: 160 µM; IC50 (Beta-galactosidase): 30 µM; IC50 (Beta-mannosidase): 93 µM; IC50 [12]: 270 µM
7 |  |  |  |  |  |  |  | OC[C@H]1NC[C@H](O)[C@@H](O)[C@@H]1O [DUVOGLUSTAT] | IC50 [13]: 42 µM; IC50 (Uncharacterized protein): 41 µM; IC50 (Alpha-glucosidase MAL62): 110 µM
